Calls of active or inactive are those of the source. The calls are words filed in the database; no cut-off is given here.
Legend:
[1] = species on record: Mus musculus; assay: Acid-soluble DNA incorporation in mouse Mecca lymphosarcoma ascite tumor allografted in AKD2F1 mouse assessed as snake venome 5'-nucleotidase-mediated nucleotide hydrolysis at 2.6 umol after 2 hrs; format: functional; parameters: scale not given: the % may be the effect or the level left
How it was run: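 Female AKD2F1 mice bearing 4-day Mecca lymphosarcoma ascites were used in groups of three. Aliquots of the acid-soluble fraction were digested with crude Crotalus adamanteus venom (phosphodiesterase plus 5'-nucleotidase) for 2 h at 37 °C.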

[2] = species on record: Mus musculus; assay: Acid-insoluble DNA incorporation in mouse Mecca lymphosarcoma ascite tumor allografted in AKD2F1 mouse assessed as detection of [35S] in nucleoside at 2.6 umol after 4 hrs by scintillation counting analysis; format: functional
How it was run: (§1)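 Female AKD2F1 mice (groups of 3) bearing 4-day Mecca lymphosarcoma ascites tumors; 2.6 μmol [35S]nucleoside ip, repeated after 2 h; peritoneal cells washed out 2 h later. Acid-insoluble nucleic acid extracted in 10% NaCl at 100 °C, RNA removed by alkali; DNA digested with DNase I then phosphodiesterase I at 37 °C; paper chromatography, spots counted by scintillation.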

[3] = Stability in RPMI 1640 assessed as formation of thioguanine after 24 hrs in presence of 10% dialyzed horse serum; format: physicochemical
How it was run: (§2)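 Nucleosides incubated without cells in RPMI 1640 containing 10% fetal calf serum or 10% dialyzed horse serum, 20 min or 24 h; cleavage to thioguanine monitored.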

[4] = Stability in RPMI 1640 after 24 hrs in presence of 10% fetal calf serum; format: physicochemical; conditions: cattle; how it was run: as §2
[5] = tested on: Mus musculus; assay: Acid-insoluble DNA incorporation in mouse Mecca lymphosarcoma ascite tumor allografted in AKD2F1 mouse assessed per mg of DNA at 2.6 umol, ip after 4 hrs by scintillation counting analysis; format: functional; how it was run: as §1
[6] = tested on: WIL2; assay: Antiproliferative activity against human WIL2 cells assessed as decrease in cell number at 100 to 300 uM measured every 24 hrs by electronic particle counting analysis in presence of 10% dialyzed horse serum; format: functional, cell-based
How it was run: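 WI-L2 cells in RPMI 1640 + 10% dialyzed horse serum with penicillin/streptomycin; log-phase cells (2×10^5/mL) mixed 1:1 with double-strength drug medium at several concentrations, duplicate cultures, counted every 24 h by electronic particle counter.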

[7] = species on record: Mus musculus; assay: Acid-soluble DNA incorporation in mouse Mecca lymphosarcoma ascite tumor allografted in AKD2F1 mouse assessed as wheat germ 3'-nucleotidase-mediated nucleotide hydrolysis at 2.6 umol after 1 hr; format: functional; parameters: scale not given: the % may be the effect or the level left
How it was run: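 Acid-soluble fraction from mice dosed ip with 2.6 μmol [35S]nucleoside twice, 2 h apart. Aliquot treated with nucleotidase-free phosphodiesterase (pH 8.6, 1 h, 37 °C), then wheat germ 3'-nucleotidase (4 units, pH 5, 1 h, 37 °C); separated by paper chromatography and counted.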

[8] = species on record: Mus musculus; assay: Acid-soluble DNA incorporation in mouse Mecca lymphosarcoma ascite tumor allografted in AKD2F1 mouse assessed as detection of [35S] in nucleotide per mg of DNA at 2.6 umol after 4 hrs by scintillation counting analysis; format: functional
How it was run: (§3)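 Same mouse dosing as the DNA study: 2.6 μmol [35S]nucleoside ip twice, 2 h apart, to AKD2F1 mice carrying Mecca lymphosarcoma ascites; cells harvested 2 h after the second dose. Acid-soluble fraction chromatographed on paper in 5% KH2PO4 with mercaptoethanol; nucleoside and nucleotide spots scintillation-counted, expressed per mg DNA.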

[9] = Stability in RPMI 1640 after 20 mins in presence of 10% fetal calf serum; format: physicochemical; conditions: cattle; how it was run: as §2
[10] = tested on: WIL2; assay: Stability in human WIL2 cells assessed as formation of thioguanine; format: ADME, cell-based
How it was run: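 WI-L2 cells incubated with labeled nucleoside; [35S]thioguanine formed was measured.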

[11] = species on record: Mus musculus; assay: Acid-soluble DNA incorporation in mouse Mecca lymphosarcoma ascite tumor allografted in AKD2F1 mouse assessed as detection of [35S] in nucleoside per mg of DNA at 2.6 umol after 4 hrs by scintillation counting analysis; format: functional; how it was run: as §3
[12] = species on record: Mus musculus; assay: Acid-insoluble DNA incorporation in mouse Mecca lymphosarcoma ascite tumor allografted in AKD2F1 mouse assessed as detection of [35S] in nucleotide at 2.6 umol after 4 hrs by scintillation counting analysis; format: functional; how it was run: as §1

SMILES	Activity [1] [%]	Activity [2] [%]	Stability [3]	Stability [4]	Activity [5] [nmol]	Activity [6]	Activity [7] [%]	Activity [8] [nmol]	Stability [9]	Stability [10]	Activity [11] [nmol]	Activity [12] [%]
Nc1nc2c(ncn2[C@@H]2C[C@H](O)[C@@H](CO)O2)c(=S)[nH]1	95.7	60	Stable	Unstable	0.84	Active	2	6.4	Stable	Stable	10.4	40
Nc1nc2c(ncn2[C@H]2C[C@H](CO)[C@@H](CO)O2)c(=S)[nH]1	94.8	90	Stable	Unstable	2.36		0	30.3	Stable	Stable	29.1	10
Nc1nc2c(ncn2[C@@H]2C[C@H](CO)[C@@H](CO)O2)c(=S)[nH]1	95.2	91	Stable	Unstable	2.42	Active	0	29.8	Stable	Stable	15.6	9

Reference: ChEMBL document CHEMBL3228020, “Improved antitumor effects in 3'-branched homologues of 2'-deoxythioguanosine. Synthesis and evaluation of thioguanine nucleosides of 2,3-dideoxy-3-(hydroxymethyl)-D-erythro-pentofuranose” (J Med Chem, 1979)
